From ChEMBL document CHEMBL3822375, “Preclinical Characterization of 3β-(N-Acetyl l-cysteine methyl ester)-2aβ,3-dihydrogaliellalactone (GPA512), a Prodrug of a Direct STAT3 Inhibitor for the Treatment of Prostate Cancer” (J Med Chem, 2016)
The source made the active and inactive calls. The calls are words filed in the database; no cut-off is given here.

Experiments:
[1] = system: Plasma; assay: Half life in human plasma assessed as formation of galiellalactone at 5 uM by LC-MS/MS analysis; format: ADME, cell-free
Summary of the method: (§1)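 Plasma of each species incubated at 37 °C with compound at 5 µM initial, 1% DMSO, n=2. Simvastatin and eucatropine run as controls. Aliquots taken at 0, 5, 15, 30 and 60 min and quenched with acetonitrile containing internal standard, then analysed by LC-MS/MS.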

[2] = system: Plasma; assay: Half life in dog plasma assessed as formation of galiellalactone at 5 uM by LC-MS/MS analysis; format: ADME, cell-free, Canis lupus familiaris; summary of the method: as §1
[3] = system: Plasma; assay: Half life in rat plasma assessed as formation of galiellalactone at 5 uM by LC-MS/MS analysis; format: ADME, cell-free; summary of the method: as §1
[4] = system: Plasma; assay: Half life in mouse plasma assessed as formation of galiellalactone at 5 uM by LC-MS/MS analysis; format: ADME, cell-free; summary of the method: as §1
[5] = system: Mus musculus; assay: Cmax in mouse plasma assessed as galiellalactone level at 40 mg/kg, po by LC-MS/MS analysis; format: ADME, organism-based; parameters: dose 40 mg/kg, route oral; conditions: in vivo
Summary of the method: (§2)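 Single dose to mice; oral, iv or ip as listed, in 5% DMSO/50 mM citrate buffer pH 4.0 (dosing solutions 0.5, 2 or 5 mg/mL). Oral dosing at 20 mL/kg. Terminal blood under barbiturate anaesthesia at eight time-points to 8 h, n=3 mice per time-point, EDTA plasma. Acetonitrile precipitation with internal standard, LC-MS/MS against plasma calibration lines. Non-compartmental analysis on mean data, trapezoidal AUC.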

[6] = system: Mus musculus; assay: Apparent half life in mouse plasma assessed as galiellalactone level at 40 mg/kg, po by LC-MS/MS analysis; format: ADME, organism-based; conditions: in vivo; summary of the method: as §2
[7] = system: Mus musculus; assay: AUC (0 to infinity) in mouse plasma at 40 mg/kg, po by LC-MS/MS analysis; format: ADME, organism-based; parameters: dose 40 mg/kg, route oral, time infinity; conditions: in vivo; summary of the method: as §2
[8] = system: Mus musculus; assay: Tmax in mouse plasma assessed as galiellalactone level at 100 mg/kg, po by LC-MS/MS analysis; format: ADME, organism-based; conditions: in vivo
[9] = system: Mus musculus; assay: Apparent half life in mouse plasma assessed as galiellalactone level at 100 mg/kg, po by LC-MS/MS analysis; format: ADME, organism-based; conditions: in vivo; summary of the method: as §2
[10] = system: Mus musculus; assay: AUC (0 to t) in mouse plasma assessed as galiellalactone level at 100 mg/kg, po by LC-MS/MS analysis; format: ADME, organism-based; conditions: in vivo; summary of the method: as §2
[11] = system: Mus musculus; assay: AUC (0 to infinity) in mouse plasma assessed as galiellalactone level at 100 mg/kg, po by LC-MS/MS analysis; format: ADME, organism-based; parameters: dose 100 mg/kg, time infinity, route oral; conditions: in vivo; summary of the method: as §2
[12] = system: Hepatocyte; assay: Prodrug conversion in mouse hepatocytes assessed as formation of 3-beta-(N-Acetyl-L-cysteine)-2a-beta,3-dihydrogaliellalactone after 2 hrs by UPLC-MS analysis; format: ADME, cell-based
Summary of the method: (§3)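 Cryopreserved mouse hepatocytes incubated with an initial 10 µM test item (DMSO stock) in Celsis InVitro HI medium, pH 7.4, 37 °C. Cell viability checked by Trypan blue. Sampled at 0 and 120 min and stopped with an equal volume of acetonitrile. Analysed by UPLC/Q-TOF-MS.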

[13] = system: DU-145; assay: Antitumor activity against human DU145 cells xenografted in NMRI mouse assessed as reduction of tumor growth rate at 40 mg/kg, po administered 5 times per week for 4 weeks measured on day 26 and day 29 relative to vehicle-treated control; format: functional, organism-based
Summary of the method: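 NMRI-nude male mice given 1.5 million DU145 cells s.c. in the flank. After four weeks, split into two groups of ten. Oral gavage with compound at 40 mg/kg or vehicle (50 mM citrate pH 4.0, 2% DMSO), daily five times per week for four weeks. Caliper measurement twice weekly; volume = width × length × height × 0.52.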

[14] = system: Mus musculus; assay: Toxicity in NMRI mouse xenografted with human DU145 cells assessed as weight loss at 40 mg/kg, po administered 5 times per week for 4 weeks measured on day 26 and day 29; format: organism-based, DU-145; conditions: in vivo, 672 h
Summary of the method: (§4)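 Male NMRI-nude mice, 20 in total, were given 1.5 million DU145 cells subcutaneously in the flank. After 4 weeks they were split into two groups of 10. Each group was gavaged with 40 mg/kg or with vehicle (50 mM citrate buffer pH 4.0, 2% DMSO) daily, 5 times per week for 4 weeks. Body weight, behaviour, side effects and survival were monitored, and tumours were measured twice weekly by caliper.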

[15] = system: Mus musculus; assay: Toxicity in NMRI mouse xenografted with human DU145 cells assessed as behavioral alterations at 40 mg/kg, po administered 5 times per week for 4 weeks measured on day 26 and day 29; format: organism-based, DU-145; conditions: in vivo, 672 h; summary of the method: as §4
[16] = system: DU-145; assay: Induction of apoptosis in human DU145 cells xenografted in NMRI nude mouse assessed as increase in cleaved caspase3 level at 40 mg/kg, po administered 5 times per week for 4 weeks by immunohistochemical analysis; format: functional, organism-based
Summary of the method: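 DU145 cells (1.5 million) inoculated subcutaneously in the flank of NMRI-nude male mice. After four weeks, 10 mice per group were dosed orally by feeding needle with 40 mg/kg or vehicle (50 mM citrate buffer pH 4.0, 2% DMSO), five days a week for four weeks. Tumours were fixed in formaldehyde and stained for cleaved caspase-3. Positive cells were counted as the mean per view over five 10x views per section.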

[17] = Downregulation of MCL1 mRNA expression in human DU145 cells xenografted in NMRI nude mouse at 40 mg/kg, po administered 5 times per week for 4 weeks by qPCR analysis; format: functional, organism-based; conditions: DU-145
Summary of the method: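 Half of each DU145 xenograft tumour was snap frozen for mRNA. MCL1 and BCL2 measured by quantitative real-time PCR: 10 min at 95°C, then 40 cycles of 95°C 15 s and 60°C 60 s. Comparative Ct method, normalized to HMBS and SDHA.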

[18] = system: Mus musculus; assay: Toxicity in CD1 mouse assessed as change in body weight at 40 mg/kg, administered as single dose through oral gavage measured on day 4 (reference value: 34.68 +/- 4.71 g); format: organism-based; conditions: in vivo
[19] = system: Mus musculus; assay: Toxicity in CD1 mouse assessed as change in body weight at 200 mg/kg, administered as single dose through oral gavage measured on day 4 (reference value: 34.68 +/- 4.71 g); format: organism-based; conditions: in vivo
[20] = system: Mus musculus; assay: Cmax in mouse plasma assessed as galiellalactone level at 10 mg/kg, po by LC-MS/MS analysis; format: ADME, organism-based; parameters: dose 10 mg/kg, route oral; conditions: in vivo; summary of the method: as §2
[21] = system: Mus musculus; assay: Apparent half life in mouse plasma assessed as galiellalactone level at 10 mg/kg, po by LC-MS/MS analysis; format: ADME, organism-based; conditions: in vivo; summary of the method: as §2
[22] = system: Mus musculus; assay: AUC (0 to infinity) in mouse plasma assessed as galiellalactone level at 10 mg/kg, po by LC-MS/MS analysis; format: ADME, organism-based; parameters: dose 10 mg/kg, route oral, time infinity; conditions: in vivo; summary of the method: as §2
[23] = system: Hepatocyte; assay: Prodrug conversion in mouse hepatocytes assessed as galiellalactone formation of after 2 hrs by UPLC-MS analysis; format: ADME, cell-based; summary of the method: as §3
[24] = system: Mus musculus; assay: Toxicity in NMRI mouse xenografted with human DU145 cells assessed as mouse survival at 40 mg/kg, po administered 5 times per week for 4 weeks measured on day 26 and day 29; format: organism-based, DU-145; conditions: in vivo, 672 h; summary of the method: as §4
[25] = system: Mus musculus; assay: Toxicity in CD1 mouse assessed as effect on clinical signs at 40 to 400 mg/kg, administered as single dose through oral gavage; format: organism-based; conditions: in vivo
Summary of the method: (§5)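 Male CD1 mice, 7 weeks old, 5 per group, given one oral gavage dose of 40, 200 or 400 mg/kg in 50 mM citrate buffer, pH 4.0, 5% DMSO, alongside a vehicle control group. Clinical signs, clinical pathology and histopathology were assessed, with the study ending on day 8.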

[26] = system: Mus musculus; assay: Toxicity in CD1 mouse assessed as effect on clinical pathological parameters at 40 to 400 mg/kg, administered as single dose through oral gavage; format: organism-based; conditions: in vivo; summary of the method: as §5

Structure (SMILES): COC(=O)[C@H](CS[C@H]1C2C(=O)O[C@@H]3CC[C@H](C[C@@H]1C)[C@]23O)NC(C)=O (stereo partly specified)
- t1/2 [1]: < 5 min
- t1/2 [2]: < 5 min
- t1/2 [3]: < 5 min
- t1/2 [4]: < 5 min
- Cmax [5]: 3733 ng/mL
- t1/2(app) [6]: 180 min
- AUC [7]: 215 µg/mL/min
- Tmax [8]: 15 min
- t1/2(app) [9]: 180 min
- AUCt [10]: 676 µg/mL/min
- AUC [11]: 679 µg/mL/min
- Drug metabolism [12]: metabolite_detected
- inhibition [13]: Active
- Activity [14]: Non-toxic
- Activity [15]: Non-toxic
- Activity [16]: Active
- Activity [17]: Active
- Activity [18]: 33.68 g
- Activity [19]: 35.3 g
- Cmax [20]: 1893 ng/mL
- t1/2(app) [21]: 92 min
- AUC [22]: 120 µg/mL/min
- Drug metabolism [23]: metabolite_detected
- Activity [24]: Non-toxic
- Activity [25]: Non-toxic
- Activity [26]: Non-toxic
